In ChEMBL document CHEMBL4350958, “Rational Design of Short Peptide Variants by Using Kunitzin-RE, an Amphibian-Derived Bioactivity Peptide, for Acquired Potent Broad-Spectrum Antimicrobial and Improved Therapeutic Potential of Commensalism Coinfection of Pathogens” (J Med Chem, 2019):
Active and inactive are the calls of the source. The calls are words filed in the database; no cut-off is given here. Where a SMILES comes first, the peptide text is derived from it.

What was measured:
Escherichia coli [1] = test: Induction of cytoplasmic membrane depolarization in Escherichia coli ATCC 25922 at MIC up to 3000 secs by DiSC3-5 dye-based fluorescence spectrophotometric method; type: organism-based
Summary of the method: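 Mid-log E. coli ATCC 25922 (OD600 0.05) equilibrated with 0.4 μM DiSC3-5 and 100 mM K+ in 5 mM HEPES pH 7.4 with 20 mM glucose until fluorescence was stably quenched. Peptide then added in a 1-cm cuvette, and fluorescence (ex 622/em 670 nm) followed from 0 to 3000 s. Triplicate independent runs.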

Candida albicans [2] = test: Fungicidal activity against Candida albicans cgmcc2.2086 assessed as reduction in bacterial growth at MFC by time-kill assay; type: functional, organism-based
Summary of the method: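 Time-kill assay. E. coli ATCC 25922, S. aureus ATCC 29213 or C. albicans cgmcc 2.2086 at a final 0.5-1×10^5 CFU mL-1 treated at 1×MBC/MFC. Aliquots collected at different times to calculate survival, with an untreated control. Mean of three independent experiments, each with three technical replicates.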

Lipid bilayer = test: Induction of membrane disruption in PG/CL/PE large unilamellar vesicles assessed as calcein-entrapped liposome leakage at 1 to 64 uM after 15 mins by spectrofluorophotometric assay
Summary of the method: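 Calcein-loaded LUVs (PG/CL/PE 2:1:7 w/w/w, E. coli membrane mimic), extruded through 100-nm filters, free dye removed on Sephadex G-50. Lipid (100 μM) incubated 15 min with peptide (1–64 μM). Calcein release read at ex 490/em 520 nm and normalised to Triton X-100. Triplicate, three biological replicates.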

Escherichia coli [3] = test: Bactericidal activity against Escherichia coli ATCC 25922 assessed as reduction in bacterial growth at MBC measured within 30 mins by time-kill assay relative to control; type: functional; set-up: scale not given: the % may be the effect or the level left
Summary of the method: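 Time-kill assay. Cells at a final 0.5–1 × 10^5 CFU mL−1 were exposed to peptide at 1×MBC. Aliquots were removed at different times to calculate the survival rate against an untreated control. Mean of three independent experiments, each with three technical replicates.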

Pseudomonas aeruginosa [4] = test: Antibacterial activity against Pseudomonas aeruginosa ATCC 27853 at sub-MBC measured after 30 serial passages; type: functional, organism-based
Summary of the method: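 P. aeruginosa ATCC 27853 passaged every 24 h by 100-fold dilution in MHB containing sub-MBC drug, for 30 passages. MBC was tested on the cells from each passage. Control cells were passaged in drug-free MHB. Run independently in triplicate with three biological replicates.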

Staphylococcus aureus [5] = test: Induction of morphological changes in Staphylococcus aureus ATCC 29213 assessed as sparse distribution of cytoplasm at MBD measured after 1 hr by transmission electron microscopic analysis; type: functional, organism-based
Staphylococcus aureus [6] = test: Disruption of plasma membrane integrity in Staphylococcus aureus ATCC 29213 at MBC measured after 30 mins using FITC-labeled compound by propidium iodide staining-based microscopic analysis; type: organism-based
Summary of the method: (§1)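 E. coli ATCC 25922 or S. aureus ATCC 29213 (OD600 0.2) incubated with FITC-labeled peptide at 1×MBC, 37 °C, 30 min. Cells washed, resuspended with PI (10 μg/mL) in PBS, smeared and imaged by superresolution microscopy using 488 and 535 nm filters for FITC and PI. Peptide-free cells served as controls. Three independent scans.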

Escherichia coli [7] = test: Disruption of plasma membrane integrity in Escherichia coli ATCC 25922 at MBC measured after 30 mins using FITC-labeled compound by propidium iodide staining-based microscopic analysis; type: organism-based; summary of the method: as §1
Candida albicans [8] = test: Antifungal activity against Candida albicans cgmcc2.2086 assessed as ratio of MIC95 in presence of CaCl2 to in absence of CaCl2; type: functional
Summary of the method: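 C. albicans cgmcc 2.2086, (0.5–1) × 10^3 CFU/mL final in MOPS-buffered RPMI 1640, with or without 2 mM CaCl2 (final). Peptide serially diluted in 0.2% BSA and mixed 1:1, 48 h at 28 °C. MIC is the lowest concentration inhibiting 95% of growth by A492. Three independent assays, each with three technical replicates.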

Escherichia coli [9] = test: Drug uptake in plasma membrane of Escherichia coli ATCC 25922 at MBC measured after 30 mins using FITC-labeled compound by microscopic analysis; type: ADME, organism-based; settings: in vivo, 0.5 h; summary of the method: as §1
Escherichia coli [10] = test: Induction of morphological changes in Escherichia coli ATCC 25922 assessed as separation between outer membrane and cytoplasmic membrane at MBD measured after 1 hr by transmission electron microscopic analysis; type: functional, organism-based
Lipopolysaccharide (LPS) = test: Displacement of BODIPY-TR-cadaverine from Escherichia coli O111:B4 LPS at 16 uM after 1 hr by spectrofluorophotometric method relative to control
Summary of the method: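 E. coli O111:B4 LPS (50 μg/mL) preloaded 4 h with BODIPY-TR-cadaverine (5 μg/mL) in 50 mM Tris, pH 7.4. Mixed 1:1 with peptide (1–64 µM series), 1 h at 37 °C, then fluorescence read. Expressed as %ΔF: 0% is probe with LPS and no peptide, 100% is probe with LPS plus 10 μg/mL polymyxin B. Three technical replicates.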

Escherichia coli [11] = test: Induction of morphological changes in Escherichia coli ATCC 25922 assessed as cell content leakage at MBD measured after 1 hr by transmission electron microscopic analysis; type: functional, organism-based
Escherichia coli [12] = test: Induction of morphological changes in Escherichia coli ATCC 25922 at MBD measured after 1 hr by atomic force microscopic analysis; type: functional, organism-based
Staphylococcus aureus [13] = test: Induction of morphological changes in Staphylococcus aureus ATCC 29213 assessed as membrane creping at MBD measured after 1 hr by atomic force microscopic analysis; type: functional, organism-based
Staphylococcus aureus [14] = test: Induction of morphological changes in Staphylococcus aureus ATCC 29213 assessed as tiny hole formation at MBD measured after 1 hr by transmission electron microscopic analysis; type: functional, organism-based
Pseudomonas aeruginosa [15] = test: Antibacterial activity against melittin-resistant Pseudomonas aeruginosa ATCC 27853 measured after 24 hrs; type: functional, organism-based
Staphylococcus aureus [16] = test: Drug uptake in plasma membrane of Staphylococcus aureus ATCC 29213 at MBC measured after 30 mins using FITC-labeled compound by microscopic analysis; type: ADME, organism-based; settings: in vivo, 0.5 h; summary of the method: as §1
Candida albicans [17] = test: Antifungal activity against Candida albicans cgmcc2.2086 infected in C57BL/6 mouse model of keratitis assessed as reduction in fungal colonies in eyeballs at 5 mg/ml administered as topical eye drop every 5 mins for first 4 hrs and every 30 mins for next 7 hrs measured post-last dose by agar plate method relative to control; type: functional; set-up: scale not given: the % may be the effect or the level left
Escherichia coli [18] = test: Induction of morphological changes in Escherichia coli ATCC 25922 assessed as pore formation at MBD measured after 1 hr by transmission electron microscopic analysis; type: functional, organism-based
Escherichia coli [19] = test: Antibacterial activity against Escherichia coli ATCC 25922 assessed as ratio of MIC95 in presence of NaCl to in absence of NaCl; type: functional
RAW264.7 = test: Cytotoxicity against mouse RAW264.7 cells assessed as reduction in cell viability at 2 to 64 uM measured after 18 to 24 hrs by MTT assay relative to control; type: cell-based; settings: raw264.7, 64 µM
Summary of the method: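 MTT assay: RAW264.7 cells seeded at 1.0–2.0×10^4 per well and exposed to peptide (2–64 µM) for 18–24 h at 37 °C in 5% CO2. MTT (0.5 mg/mL) added for 4 h, formazan dissolved in DMSO, read at 570 nm. At least three independent experiments with triplicate wells.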

CC[C@H](C)[C@H](NC(=O)[C@H](CCCCN)NC(=O)[C@H](C)NC(=O)[C@H](C)N)C(=O)N[C@H](C(=O)N[C@@H](CC(C)C)C(=O)N[C@@H](CC(N)=O)C(=O)N1CCC[C@H]1C(=O)N[C@@H](CCCCN)C(=O)N[C@@H](Cc1ccccc1)C(=O)N[C@@H](CCCNC(=N)N)C(=O)N[C@@H](CS)C(=O)N[C@@H](CCCCN)C(=O)N[C@@H](C)C(=O)N[C@@H](C)C(=O)N[C@@H](Cc1ccccc1)C(=O)N[C@@H](CS)C(N)=O)[C@@H](C)CC (H-AAKIILNPKFRCKAAFC-NH2)
Activity (Escherichia coli [1]): Active

CC[C@H](C)[C@H](NC(=O)CN)C(=O)NCC(=O)N[C@@H](C)C(=O)N[C@H](C(=O)N[C@@H](CC(C)C)C(=O)N[C@@H](CCCCN)C(=O)N[C@H](C(=O)N[C@@H](CC(C)C)C(=O)N[C@H](C(=O)N[C@H](C(=O)NCC(=O)N[C@@H](CC(C)C)C(=O)N1CCC[C@H]1C(=O)N[C@@H](C)C(=O)N[C@@H](CC(C)C)C(=O)N[C@H](C(=O)N[C@@H](CO)C(=O)N[C@@H](Cc1c[nH]c2ccccc12)C(=O)N[C@H](C(=O)N[C@@H](CCCCN)C(=O)N[C@@H](CCCNC(=N)N)C(=O)N[C@@H](CCCCN)C(=O)N[C@@H](CCCNC(=N)N)C(=O)N[C@@H](CCC(N)=O)C(=O)N[C@@H](CCC(N)=O)C(N)=O)[C@@H](C)CC)[C@@H](C)CC)[C@@H](C)O)[C@@H](C)O)C(C)C)C(C)C [MELITTIN]
Activity (Candida albicans [2]): Active | Activity (Lipid bilayer): Active

H-AARIILRWRFR-NH2
Activity (Escherichia coli [3]): 99.99% | Activity (Pseudomonas aeruginosa [4]): Active | Activity (Staphylococcus aureus [5]): Active | Activity (Staphylococcus aureus [6]): Active | Activity (Escherichia coli [7]): Active | Ratio (Candida albicans [8]): 4 | Drug uptake (Escherichia coli [9]): Active | Activity (Escherichia coli [10]): Active | Activity (Lipopolysaccharide (LPS)): 99% | Activity (Escherichia coli [11]): Active | Activity (Escherichia coli [12]): Active | Activity (Staphylococcus aureus [13]): Active | Activity (Staphylococcus aureus [14]): Active | Activity (Pseudomonas aeruginosa [15]): Active | Drug uptake (Staphylococcus aureus [16]): Active | Activity (Candida albicans [17]): <=80% | Activity (Escherichia coli [18]): Active

H-AARRILRWIFR-NH2
Ratio (Escherichia coli [19]): 16 | Activity (RAW264.7): > 89.76%
